Compound activity: PubChem BioAssay, Broad Institute
The list is not random: actives were taken first. Their share in the collection is about 1.5%.
Mot1-301 SUMO = blocks SUMOylation pathway, rescuing yeast Mot1-301 growth; growth rescue, % at 18.8 µM; AID 2716; S. cerevisiae Mot1-301 growth rescue, ATP luminescence, 38.5C; percent above DMSO median, 100 means doubled; 1% of 320,000 active;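 active = every valid replicate shows activation above 250% relative to neutral control wells; inactive = the rest, any valid replicate at or below 250%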;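 note: OY570 slx delta 5 strain wells were the positive control but not used for scaling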
Cneo AK release = Cryptococcus neoformans lysis via adenylate kinase release; lysis activity, % at 15 µM; C. neoformans lysis, adenylate kinase release luminescence, 4 h; normalised: neutral wells 0, clomiphene wells 100; 0.2% of 360,000 active;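 active = mean lysis activity across replicates of at least 80%, whatever share of replicates individually reach that level; inactive = mean lysis activity below 80%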
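Material: C. neoformans cells; Schedule: 4 h static compound exposure, 37 °C, read 1 h post-reagent; Measured by: adenylate kinase release luminescence; Read-out: signal increase indicating cell lysis; Controls: Clomiphene as positive lysis control.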
Statin myotox sup = suppressors of simvastatin-induced myotoxicity in C2C12 myotubes. ATP luminescence, 48 h; scaled: DMSO 0, geranylgeraniol control 100. AID 602340. 0.78% of 330,000 active. rescue of ATP level, % at 7.49 µM;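 active = mean ATP rescue above about 67%, or every replicate alone reaching that limit, limit read from the data, passing the limit was not always enough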;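 note: myotubes were challenged with 10 µM simvastatin during compound exposure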
Yeast Mot1 SUMO = SUMO pathway inhibitors in yeast Mot1-301 growth. shares compounds with Mot1-301 SUMO. 2,300 tested, under 10 active. AID 493004. S. cerevisiae Mot1-301 galactose growth, ATP luminescence, 24 h; -100 = growth of slx-deleted rescue strain. growth activity, percent, % at 42 µM;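 active = Signal drops as the depositor expects, and the fitted half-maximal dose is no more than ten times the top valid tested dose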;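 note: more negative values mean stronger growth rescue toward the control strain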
The depositor's hits bear a star; / = not tested or not shown; + = active, no number; ! = not active in a repeat.

SMILES	Mot1-301 SUMO	Cneo AK release	Statin myotox sup	Yeast Mot1 SUMO
CCCCCCn1c(N)c(C(=O)NCCN2CCOCC2)c2nc3ccccc3nc21	-3	4	112*	/
CCCNC(=O)[C@H]1[C@H](CO)[C@H]2Cn3c(cccc3=O)[C@@H]1N2CCC	/	-2	-26	/
CN1C(=O)NC(=O)[C@]2(Cc3ccccc3N3CCN(c4ccccc4)CC32)C1=O (some centres undefined)	663*	1	11	1
CN1C2CCC1CC(OC(=O)c1cccc(O)c1)C2 (centres undefined)	/	-3	13	/
CCCCCn1c(N)c(C(=O)NCCN2CCOCC2)c2nc3ccccc3nc21	23	-3	-50	/
COC(=O)[C@@H]1[C@@H](CO)[C@@H]2Cn3c(ccc(-c4ccncc4)c3=O)[C@H]1N2S(=O)(=O)c1ccccc1F	/	-1	0	/
Cn1c(O)c(C(c2ccccn2)c2c(O)n(C)c(=S)n(C)c2=O)c(=O)n(C)c1=S	477*	/	/	0
Cc1ccccc1NC1=NCCCS1	469*	/	/	0
COc1cccc(-c2ccc3n(c2=O)C[C@H]2[C@H](CO)[C@@H](C(=O)O)[C@@H]3N2Cc2ccccc2F)c1	/	/	-14	/
CCN(CC)c1ccc(C=C2C(=O)N(C)C(=S)N(C)C2=O)o1	-18	-1	/	/
CC(C)Oc1ccc(C2(C#N)CC[N+](C)(C)CC2)cc1	670*	/	/	1
COc1ccc(C#Cc2ccc([C@H]3[C@H](CO)N4CCCCN(C(=O)Cc5cccnc5)C[C@@H]34)cc2)cc1	/	4	/	/
COC(=O)[C@H]1[C@H](CO)[C@H]2Cn3c(ccc(/C=C/c4ccccc4)c3=O)[C@@H]1N2Cc1ccccc1F	/	0	5	/
CCN(CC)c1ccc(N=Cc2c(O)n(Cc3ccccc3)c(=O)[nH]c2=O)cc1	385*!	1	-43	0
O=C(CN1CCN(Cc2cccc(Cl)c2)C1=O)N1CCC2(CC1)OCCO2	3	1	/	/
Cc1cccc(NC2=NCCCS2)c1C	2	-8	11	/
COC(=O)C[C@H]1CC[C@@H]2NC[C@@H](O)COC[C@H]2O1	/	3	-3	/
N=c1c[n+](C2CCCCC2)[n-]o1	484*	1	1	1
CC=Cc1ccc2n(c1=O)C[C@@H]1[C@@H](CO)[C@H](C(=O)O)[C@H]2N1S(=O)(=O)c1ccccc1F (mixture of isomers)	/	-1	9	/
Oc1cc(Cl)ccc1Oc1ccc(Cl)cc1Cl	36	-6	-2	/
COc1ccc(C2(C#N)CC[N+](C)(C)CC2)cc1	-9	1	13	/
CC=Cc1ccc2n(c1=O)C[C@H]1[C@H](CO)[C@@H](C(=O)OC)[C@@H]2N1CC1CC1 (mixture of isomers)	/	-4	-7	/
Clc1cnc(Oc2ccc(Oc3ncc(Cl)cc3Cl)cc2)c(Cl)c1	623*	0	-1	0
O=Cc1cn(Cc2ccccc2F)c2ccccc12	+	/	/	0
CN1C2CCC1CC(OC(=O)c1ccc([N+](=O)[O-])cc1)C2 (centres undefined)	474*	/	/	0
SMILES	Mot1-301 SUMO	Cneo AK release	Statin myotox sup	Yeast Mot1 SUMO
CCN(CC)c1ccc(N=Cc2c(O)n(-c3ccccc3)c(=O)[nH]c2=O)cc1	-25	/	/	/
Cn1c(O)c(C(c2ccncc2)c2c(O)n(C)c(=S)n(C)c2=O)c(=O)n(C)c1=S	-3	3	6	/
O=C(Cc1ccccn1)N1CCCCN2[C@H](CO)[C@H](c3ccc(C#Cc4ccccc4)cc3)[C@@H]2C1	/	43	/	/
CC1N=C(c2ccccc2Cl)c2cc(Br)ccc2NC1=O (centres undefined)	11	/	/	/
CCOP(=O)(Cc1ccc(C(=O)CC)o1)OCC	-7	-1	-6	/
Fc1ccc2c(c1)nnn2C1CCN(Cc2nnnn2C2CCCCC2)CC1	733*	-2	-12	0
Fc1ccc2c(c1)nnn2C1CCN(Cc2c(Cl)cccc2Cl)CC1	16	-2	/	/
Cc1ccccc1-c1ccc([C@@H]2[C@H](CO)N3CCCCN(C(=O)Cc4ccccn4)C[C@@H]23)cc1	/	-1	/	/
COC(=O)[C@H]1[C@H](CO)[C@H]2Cn3c(ccc(C4=CCCC4)c3=O)[C@@H]1N2CC1CCCCC1	/	61	-10	/
COC(=O)[C@H]1[C@H](CO)[C@H]2Cn3c(ccc(-c4ccccc4)c3=O)[C@@H]1N2CC1CCOCC1	/	1	-2	/
O=C(CN1CCN(Cc2ccc(Cl)cc2)C1=O)N1CCC2(CC1)OCCO2	18	-2	87*	/
N#Cc1cccc(-c2ccc([C@H]3[C@H](CO)N4CCCCN(C(=O)Cc5ccccc5)C[C@@H]34)cc2)c1	/	1	/	/
O=C1Nc2ccc(Br)cc2C(c2ccccc2Cl)=NC1O (centres undefined)	574*	0	5	/
CC=Cc1ccc2n(c1=O)C[C@@H]1[C@@H](CO)[C@H](C(=O)OC)[C@H]2N1C(=O)CC (mixture of isomers)	/	-5	-3	/
CCCC12CN3CCN(CC(C3)/C1=N\NC(=O)c1ccncc1)C2	-2	/	-2	/
[N-]=[N+]=NCCN1CCC(O)CCC1=O (centres undefined)	+	3	-1	0
CCC12CN3CCN(CC(C3)/C1=N/NC(=O)c1ccncc1)C2	507*	1	2	1
CCCN1[C@@H]2Cn3c(ccc(-c4cccc(C(=O)N(C)C)c4)c3=O)[C@H]1[C@@H](C(=O)OC)[C@@H]2CO	/	0	19	/
CCOP(=O)(Cc1cc(C(=O)CC)c(C)o1)OCC	658*	0	/	0
CCOC(=O)[C@@H]1[C@@H]2NC(=S)N[C@@]1(C)Oc1ccccc12	/	6	/	/
CCC(=O)N1[C@@H]2c3ccc(-c4cccc(F)c4)c(=O)n3C[C@H]1[C@H](CO)[C@H]2C(=O)OC	/	5	-11	/
ClC1C(Cl)C(Cl)C(Cl)C(Cl)C1Cl (centres undefined)	331*!	-1	-2	/
CN1C(=O)C(=Cc2ccc(N3CCCCC3)o2)C(=O)N(C)C1=S	848*	/	/	0
O=C(Cc1ccccn1)N1CCCCN2[C@H](CO)[C@H](c3ccc(Br)cc3)[C@H]2C1	/	0	14	/
O=Cc1cn(Cc2c(F)cccc2Cl)c2ccccc12	7	0	3	/
COc1ccc(C(O)(c2cncnc2)C2CC2)cc1 (centres undefined)	/	2	/	/
COc1ccc(C#Cc2ccc([C@@H]3[C@H]4CN(C(=O)Cc5cccnc5)CCCCN4[C@H]3CO)cc2)cc1	/	2	/	/
O=C1NC(=O)[C@]2(Cc3ccccc3N3CCN(c4ccccc4)CC32)C(=O)N1c1ccccc1 (some centres undefined)	16	1	2	/
COC(=O)[C@@H]1[C@@H](CO)[C@@H]2Cn3c(ccc(-c4ccccc4)c3=O)[C@H]1N2S(=O)(=O)c1ccccc1C	/	1	17	/
